{"source": "paper PMC3583367", "about": "(ACS medicinal chemistry letters, 2013)", "key": {"[1]": {"tested_on": "STAT3 promoter activity", "experiment": "STAT3 dual luciferase reporter assay", "type": "cell-based, human", "details": "24 h pre-treatment", "outline": "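MDA-MB-231 cells were transiently transfected with the pSTAT3-Luc reporter vector and pretreated with test compound at different concentrations for 24 h. STAT3 promoter activity was then read by luciferase.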"}, "[2]": {"tested_on": "STAT3", "experiment": "Western blot of total and phosphorylated STAT3 in MDA-MB-231 cells", "type": "cell-based, human", "details": "MDA-MB-231, 24 h", "outline": "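MDA-MB-231 cells were treated with different doses of test compound for 24 h, then probed by Western blot for total STAT3 and Tyr-705 phospho-STAT3. Bands were quantified by densitometry over three independent experiments, with significance at p < 0.05 and p < 0.01.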"}, "[3]": {"tested_on": "MDA-MB-231 breast cancer cells", "experiment": "Annexin V-based flow cytometry apoptosis measurement", "type": "cell-based, human", "details": "MDA-MB-231, dose-dependent"}, "[4]": {"tested_on": "MDA-MB-231 breast cancer cells", "experiment": "Cellular morphological changes under light microscopy", "type": "cell-based, human", "details": "MDA-MB-231, 48 h, 1 μM, 5 μM and 10 μM"}, "[5]": {"tested_on": "human breast and pancreatic cancer cell lines", "experiment": "MTS proliferation assays, statements over the cell line panel", "type": "cell-based", "details": "for antiproliferative activity (in words): MCF-7, MDA-MB-231, AsPC1, Panc-1, MTS assays"}, "[6]": {"experiment": "Signs of toxicity in mice", "type": "in vivo", "details": "75 mg/kg"}, "[7]": {"tested_on": "MDA-MB-231 xenograft tumors", "experiment": "MDA-MB-231 xenograft tumor growth model", "type": "in vivo, mice"}, "[8]": {"tested_on": "cyclin D1", "experiment": "Western blot of cyclin D1 in MDA-MB-231 cells", "type": "cell-based, human", "details": "MDA-MB-231, Western blot", "outline": "(§1)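 Protein expression in MDA-MB-231 cells was analysed by Western blot after treatment with test compound. Band intensities were quantified by densitometry over three independent experiments, with significance marked at p < 0.05 and p < 0.01.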"}, "[9]": {"tested_on": "caspase-3", "experiment": "Western blot of cleaved caspase-3 in MDA-MB-231 cells", "type": "cell-based, human", "details": "MDA-MB-231, Western blot", "outline": "as §1"}}}
{"molecule": "O=C(Nc1ccc([N+](=O)[O-])cc1Cl)c1cc(Cl)ccc1O", "note": "[Compound 1, niclosamide, reference compound]", "values": [{"measurement": "STAT3 promoter activity (in words)", "setting": "[1]; 20 μM, MDA-MB-231", "result": "suppressed"}, {"measurement": "phosphorylated STAT3 (p-STAT3) at Tyr-705", "setting": "[2]", "result": "suppressed"}, {"measurement": "total STAT3 level", "setting": "[2]", "result": "reduced"}, {"measurement": "apoptosis (annexin V, flow cytometry)", "setting": "[3]", "result": "activated apoptosis"}, {"measurement": "cell proliferation and apoptosis with cellular morphological changes", "setting": "[4]", "result": "significantly inhibited cell proliferation and induced apoptosis"}]}
{"molecule": "O=C(Nc1ccc([N+](=O)[O-])cc1Cl)c1cc(Cl)ccc1OCCF", "note": "[Compound 3]", "values": [{"measurement": "antiproliferative activity (in words)", "setting": "[5]", "result": "no significant effects"}]}
{"molecule": "CN1CCC(Oc2ccc(Cl)cc2C(=O)Nc2ccc([N+](=O)[O-])cc2Cl)CC1", "note": "[Compound 4]", "values": [{"measurement": "fold loss of antiproliferative activity in comparison with analogue 10", "setting": "[5]; vs analogue 10", "result": 10, "unit": "fold"}]}
{"molecule": "O=C(Nc1ccc([N+](=O)[O-])cc1Cl)c1cc(Cl)ccc1OC1CCNCC1", "note": "[Compound 10]", "values": [{"measurement": "cell proliferation and apoptosis with cellular morphological changes", "setting": "[4]", "result": "significantly inhibited cell proliferation and induced apoptosis"}]}
{"molecule": "NCCOc1ccc(Cl)cc1C(=O)Nc1ccc([N+](=O)[O-])cc1Cl", "note": "[Compound 11]", "values": [{"measurement": "decrease of STAT3 promoter activity", "setting": "[1]; 10 μM, MDA-MB-231, compared with control", "result": "approximately 32%"}, {"measurement": "signs of toxicity", "setting": "[6]", "result": "did not show significant signs of toxicity"}, {"measurement": "inhibition of xenograft tumor growth, i.p.", "setting": "[7]; 7.5 mg/kg i.p., compared with 12.5 mg/kg niclosamide", "result": "better effect in inhibiting tumor growth"}, {"measurement": "growth of xenograft tumors, oral administration", "setting": "[7]; 25 mg/kg p.o., more efficacious than niclosamide at 75 mg/kg", "result": "significantly reduced"}, {"measurement": "xenograft tumor growth in vivo (both i.p. & p.o.)", "setting": "[7]; nude mice bearing MDA-MB-231 xenografts", "result": "significantly suppressed"}, {"measurement": "cyclin D1", "setting": "[8]", "result": "downregulated"}, {"measurement": "phosphorylated STAT3 (p-STAT3) at Tyr-705", "setting": "[2]", "result": "suppressed"}, {"measurement": "total STAT3 level", "setting": "[2]", "result": "reduced"}, {"measurement": "cleaved caspase-3", "setting": "[9]", "result": "induced"}, {"measurement": "apoptosis (annexin V, flow cytometry)", "setting": "[3]", "result": "activated apoptosis"}, {"measurement": "cell proliferation and apoptosis with cellular morphological changes", "setting": "[4]", "result": "significantly inhibited cell proliferation and induced apoptosis"}]}
{"molecule": "CS(=O)(=O)Nc1ccc(NC(=O)c2cc(Cl)ccc2OC2CCNCC2)c(Cl)c1", "note": "[Compound 19]", "values": [{"measurement": "antiproliferative activity (in words)", "setting": "[5]", "result": "significant loss of the antiproliferative activity"}]}
{"molecule": "CC(=O)Nc1ccc(NC(=O)c2cc(Cl)ccc2OC2CCNCC2)c(Cl)c1", "note": "[Compound 20]", "values": [{"measurement": "antiproliferative activity (in words)", "setting": "[5]", "result": "significant loss of the antiproliferative activity"}]}
